Measurements reported in ChEMBL document CHEMBL1955721, “Syntheses and cellular investigations of 17(3)-, 15(2)-, and 13(1)-amino acid derivatives of chlorin e(6)” (J Med Chem, 2011).

Assays:
[1] = Drug uptake in human Hep2 cell endoplasmic reticulum at 10 uM after 18 hrs by fluorescence microscopic analysis; type: ADME, cell-based; conditions: hep-2, 18 h
Method in brief: (§1)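 HEp2 cells grown 48 h on glass-bottom wells, then exposed to 10 µM compound for 18 h. Co-stained 30 min at 37 °C with LysoSensor Green 50 nM, MitoTracker Green 250 nM, ER Tracker Blue/White 100 nM or BODIPY FL C5 ceramide. Washed three times with PBS. Organelle sites scored by fluorescence overlay microscopy as major or minor.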

[2] = Drug uptake in human Hep2 cell lysosomes at 10 uM after 18 hrs by fluorescence microscopic analysis; type: ADME, cell-based, Lysosome; conditions: hep-2, 18 h; method in brief: as §1
[3] = Drug uptake in human Hep2 cell golgi at 10 uM after 18 hrs by fluorescence microscopic analysis; type: ADME, cell-based; conditions: hep-2, 18 h; method in brief: as §1
[4] = Drug uptake in human Hep2 cell mitochondria at 10 uM after 18 hrs by fluorescence microscopic analysis; type: ADME; conditions: hep-2, 18 h; method in brief: as §1
HEp-2 [5] = test: Drug uptake in human Hep2 cells at 10 uM measured up to 25 hrs by […]; type: ADME, cell-based; conditions: hep-2, 24 h, in the assay text read “24 hrs” for “25 hrs”
Method in brief: (§2)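 HEp2 cells plated 7500/well and grown 48 h. Given 10 µM compound (final DMSO ≤1%, Cremophor 0.1%) for 0, 1, 2, 4, 8, 12 and 24 h. Washed with PBS and lysed in 0.25% Triton X-100. Intracellular compound read by intrinsic fluorescence (ex 355/em 650 nm) in a plate reader and normalized to cell number by CyQuant.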

HEp-2 [6] = test: Cytotoxicity against human Hep2 cells under dark condition after 18 hrs by celltiter blue assay; type: functional, cell-based; conditions: HEp-2, 18 h
Method in brief: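 HEp2 cells (passages 4–15) plated 7500/well and grown 48 h. Two-fold serial dilutions from 400 to 50 µM applied for 18 h in the dark. Medium replaced, then CellTiter Blue added and incubated 4 h. Untreated cells taken as 100% viable, 0.2% saponin-treated as 0%.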

HEp-2 [7] = test: Cytotoxicity against human Hep2 cells after overnight incubation followed by cells irradiated with 1 J/cm'2 light for 20 mins measured after overnight incubation by celltiter blue assay; type: functional, cell-based; conditions: HEp-2, light or radiation study
Method in brief: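 HEp2 cells in 50:50 DMEM:AMEM with 5% FBS, passages 4–15, plated 7500/well and grown 48 h. Loaded overnight at 6.25–100 µM. Medium then swapped for one with 50 mM HEPES pH 7.2. Irradiated 20 min with a 100 W halogen lamp through a 610 nm long-pass filter (~1 J/cm2), IR cut by 10 mm water, plate on ice-water. Incubated overnight at 37 °C, then CellTiter Blue viability read.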

HEp-2 [8] = test: Ratio of IC50 for cytotoxicity against human Hep2 cells under dark condition to IC50 for human Hep2 cells in presence of 1 J/cm'2 light; type: functional
HEp-2 [9] = test: Drug uptake in human Hep2 cells at 10 uM after 24 hrs by fluorescence microscopic analysis relative to chlorin e6; type: ADME, cell-based; conditions: hep-2, 24 h; method in brief: as §2

Row | SMILES | Drug uptake [1] | Drug uptake [2] | Drug uptake [3] | Drug uptake [4] | Drug uptake (HEp-2 [5]) | IC50 (HEp-2 [6]) [µM] | IC50 (HEp-2 [7]) [µM] | Ratio IC50 (HEp-2 [8]) | fold change (FC) (HEp-2 [9])
1 | C=Cc1c(C)c2cc3nc(c(CC(=O)OC)c4[nH]c(cc5nc(cc1[nH]2)C(C)=C5CC)c(C)c4C(=O)OC)[C@@H](CCC(=O)N[C@@H](CCCCN)C(=O)OC)[C@@H]3C | Active | Active | Active | Not Active | Active | > 400 | 26.2 | >15.3 | –
2 | C=Cc1c(C)c2cc3nc(c(CC(=O)N[C@@H](CC(=O)O)C(=O)O)c4[nH]c(cc5nc(cc1[nH]2)C(C)=C5CC)c(C)c4C(=O)OC)[C@@H](CCC(=O)OC)[C@@H]3C | Active | Active | Not Active | Active | Active | 373 | 4 | 93.4 | –
3 | C=Cc1c(C)c2cc3nc(c(CC(=O)N[C@@H](CCCCN)C(=O)OC)c4[nH]c(cc5nc(cc1[nH]2)C(C)=C5CC)c(C)c4C(=O)OC)[C@@H](CCC(=O)OC)[C@@H]3C | Active | Active | Active | Not Active | – | > 400 | 28.8 | >13.9 | 18
4 | C=Cc1c(C)c2cc3nc(c(CC(=O)OC)c4[nH]c(cc5nc(cc1[nH]2)C(C)=C5CC)c(C)c4C(=O)N[C@@H](CC(=O)O)C(=O)O)[C@@H](CCC(=O)OC)[C@@H]3C | Active | Active | Active | Active | Active | 285 | 0.61 | 466.6 | –
5 | C=Cc1c(C)c2cc3nc(c(CC(=O)OC)c4[nH]c(cc5nc(cc1[nH]2)C(C)=C5CC)c(C)c4C(=O)NCCC(=O)N[C@@H](CC(=O)O)C(=O)O)[C@@H](CCC(=O)OC)[C@@H]3C | Active | Active | Active | Not Active | Active | 384 | 0.82 | 468.2 | –
6 | C=Cc1c(C)c2cc3nc(c(CC(=O)OC)c4[nH]c(cc5nc(cc1[nH]2)C(C)=C5CC)c(C)c4C(=O)NCCNC(=O)[C@@H](N)CCCCN)[C@@H](CCC(=O)OC)[C@@H]3C | Active | Active | Active | Not Active | Active | 268 | 1.34 | 200.3 | –
7 | C=Cc1c(C)c2cc3nc(c(CC(=O)O)c4[nH]c(cc5nc(cc1[nH]2)C(C)=C5CC)c(C)c4C(=O)O)[C@@H](CCC(=O)O)[C@@H]3C [CHLORIN E6] | Active | Active | Not Active | Not Active | Active | > 400 | 20.8 | >19.2 | –
